Assay results of several laboratories.
Compare with care: the assays were run in different laboratories.
Cell line: CCRF-CEM
Effect on: cell growth or viability

Compound | method | time | IC50
O=C(c1ccccc1)c1cc2c(-c3ccccc3)c(O)ccc2o1 | – | 72 h | 34 µM
COc1ccc2c(N)c(C(=O)c3cc(OC)c(OC)c(OC)c3)[nH]c2c1 | – | 72 h | 0.32 µM
N#Cc1ccc(NC(=S)NN)cc1 | – | 72 h | 21 µg/mL
CC(C(=O)NC1CCCCC1)c1cccc(C(OC(=O)NC2CCCCC2)c2ccccc2)c1 (centres unmarked) | – | 72 h | 15 µM
CSc1ccc(NC(=S)NN)cc1 | – | 72 h | 20 µg/mL
CC(C(=O)NOCc1ccccc1)c1cccc(C(OC(=O)NOCc2ccccc2)c2ccccc2)c1 (centres unmarked) | – | 72 h | 14 µM
COc1ccc2c(N)c(C(=O)c3cc(OC)c(OC)c(OC)c3)n(C)c2c1 | – | 72 h | 0.071 µM
CC(C(=O)NCCc1ccccc1)c1cccc(C(OC(=O)NCCc2ccccc2)c2ccccc2)c1 (centres unmarked) | – | 72 h | 14 µM
N#Cc1ccc(NC(=S)NN=Cc2ccc([N+](=O)[O-])cc2)cc1 | – | 72 h | > 200 µg/mL
CC(C(=O)NC1CCCC1)c1cccc(C(OC(=O)NC2CCCC2)c2ccccc2)c1 (centres unmarked) | – | 72 h | 12 µM
COc1ccc2c(N)c(C(=O)c3cc(OC)c(OC)c(OC)c3)sc2c1 | – | 48 h | 0.0077 µM
N#Cc1ccc(NC(=S)NN=Cc2ccc(F)cc2)cc1 | – | 72 h | 38 µg/mL
COc1cc(C(=O)c2cc3c(-c4ccccc4)c(OC)ccc3o2)cc(OC)c1OC | – | 72 h | > 50 µM
COc1ccc2[nH]cc(CCNc3nccc(Nc4cccc5c4ccn5C)n3)c2c1 | fluorescence | 72 h | 0.01 µM
